These results are taken from ChEMBL document CHEMBL3352414, “Structure based inhibitor design targeting glycogen phosphorylase B. Virtual screening, synthesis, biochemical and biological assessment of novel N-acyl-β-d-glucopyranosylamines” (Bioorg Med Chem, 2014).

Series [1] deals with T1, Glycogen phosphorylase, liver form (Homo sapiens, UniProt P06737).
T1 sequence (P06737 whole entry): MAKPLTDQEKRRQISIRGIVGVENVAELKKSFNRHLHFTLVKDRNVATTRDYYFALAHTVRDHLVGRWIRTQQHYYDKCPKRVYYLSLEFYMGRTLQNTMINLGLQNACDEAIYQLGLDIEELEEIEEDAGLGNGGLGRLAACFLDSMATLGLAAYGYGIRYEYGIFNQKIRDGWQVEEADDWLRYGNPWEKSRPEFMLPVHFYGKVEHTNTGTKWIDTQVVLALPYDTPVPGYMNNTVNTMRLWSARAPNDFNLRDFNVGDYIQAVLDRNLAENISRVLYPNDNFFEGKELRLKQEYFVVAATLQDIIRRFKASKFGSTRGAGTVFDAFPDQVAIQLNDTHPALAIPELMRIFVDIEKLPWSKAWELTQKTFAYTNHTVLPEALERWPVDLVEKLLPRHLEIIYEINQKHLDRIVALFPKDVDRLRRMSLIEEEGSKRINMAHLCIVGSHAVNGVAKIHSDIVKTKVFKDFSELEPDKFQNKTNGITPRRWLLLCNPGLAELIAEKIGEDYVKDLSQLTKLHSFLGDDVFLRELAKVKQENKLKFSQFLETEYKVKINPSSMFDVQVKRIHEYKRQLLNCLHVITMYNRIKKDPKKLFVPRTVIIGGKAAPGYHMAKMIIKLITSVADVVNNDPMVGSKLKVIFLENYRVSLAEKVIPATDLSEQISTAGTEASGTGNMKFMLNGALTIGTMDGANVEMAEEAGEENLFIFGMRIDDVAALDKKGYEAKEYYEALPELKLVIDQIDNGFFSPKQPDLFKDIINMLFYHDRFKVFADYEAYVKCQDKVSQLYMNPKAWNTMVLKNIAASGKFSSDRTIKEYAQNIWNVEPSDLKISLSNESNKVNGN
The series can be described thus: Inhibition of glycogen phosphorylase a (unknown origin).

For series [2], the target named is T2, Glycogen phosphorylase, liver form (Rattus norvegicus) (UniProt P09811).
T2 sequence (whole entry): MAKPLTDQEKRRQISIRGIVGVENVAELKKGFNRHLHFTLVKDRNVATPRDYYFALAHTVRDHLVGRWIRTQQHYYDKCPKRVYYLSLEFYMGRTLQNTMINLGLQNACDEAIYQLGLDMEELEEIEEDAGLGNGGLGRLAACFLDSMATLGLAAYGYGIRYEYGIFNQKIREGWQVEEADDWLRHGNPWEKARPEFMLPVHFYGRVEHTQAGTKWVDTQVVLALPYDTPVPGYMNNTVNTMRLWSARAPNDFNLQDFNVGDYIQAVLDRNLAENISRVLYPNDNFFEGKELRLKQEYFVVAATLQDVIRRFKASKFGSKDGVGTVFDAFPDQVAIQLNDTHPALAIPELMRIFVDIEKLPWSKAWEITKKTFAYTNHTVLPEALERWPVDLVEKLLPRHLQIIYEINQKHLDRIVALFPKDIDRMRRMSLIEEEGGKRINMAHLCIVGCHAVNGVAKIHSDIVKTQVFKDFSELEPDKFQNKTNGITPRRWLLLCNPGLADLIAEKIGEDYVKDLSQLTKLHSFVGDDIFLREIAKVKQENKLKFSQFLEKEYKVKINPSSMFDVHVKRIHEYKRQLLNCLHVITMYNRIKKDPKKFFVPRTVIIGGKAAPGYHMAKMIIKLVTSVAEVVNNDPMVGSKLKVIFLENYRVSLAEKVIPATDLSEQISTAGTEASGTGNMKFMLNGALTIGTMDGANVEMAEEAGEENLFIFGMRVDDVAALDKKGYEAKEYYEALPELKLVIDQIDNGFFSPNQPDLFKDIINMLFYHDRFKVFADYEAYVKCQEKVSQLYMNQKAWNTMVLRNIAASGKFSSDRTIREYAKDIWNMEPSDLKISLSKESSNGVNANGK
The series can be described thus: Inhibition of glycogen phosphorylase a in Wistar rat hepatocytes assessed as effect on conversion of GPa to GPb forms by measuring GPa level at 20 uM after 30 mins relative to 5 mM glucose. Particulars: Hepatocyte. The format is cell-based. Also noted: scale not given: the % may be the effect or the level left. In short, it runs like this: (§1)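 Hepatocytes from male Wistar rats (200-300 g), isolated by collagenase perfusion, seeded at 6 x 10⁴ cells/cm² in MEM with 5% calf serum. After attachment they were cultured 24 h in serum-free MEM with 5 mM glucose, 10 nM dexamethasone and 1 nM insulin. Agents were added 1 h after the medium change and incubated 30 min. Cells were snap frozen, and GPa activity was read by coupling to glucose 6-phosphate dehydrogenase. Values are % of the 5 mM glucose control (with or without 9 mM 5-thioglucose); means ± SEM, n=5 preparations; paired t-test.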

In series [3] the target is T3, Glycogen phosphorylase, muscle form (Oryctolagus cuniculus, UniProt P00489).
T3 sequence (P00489 whole entry): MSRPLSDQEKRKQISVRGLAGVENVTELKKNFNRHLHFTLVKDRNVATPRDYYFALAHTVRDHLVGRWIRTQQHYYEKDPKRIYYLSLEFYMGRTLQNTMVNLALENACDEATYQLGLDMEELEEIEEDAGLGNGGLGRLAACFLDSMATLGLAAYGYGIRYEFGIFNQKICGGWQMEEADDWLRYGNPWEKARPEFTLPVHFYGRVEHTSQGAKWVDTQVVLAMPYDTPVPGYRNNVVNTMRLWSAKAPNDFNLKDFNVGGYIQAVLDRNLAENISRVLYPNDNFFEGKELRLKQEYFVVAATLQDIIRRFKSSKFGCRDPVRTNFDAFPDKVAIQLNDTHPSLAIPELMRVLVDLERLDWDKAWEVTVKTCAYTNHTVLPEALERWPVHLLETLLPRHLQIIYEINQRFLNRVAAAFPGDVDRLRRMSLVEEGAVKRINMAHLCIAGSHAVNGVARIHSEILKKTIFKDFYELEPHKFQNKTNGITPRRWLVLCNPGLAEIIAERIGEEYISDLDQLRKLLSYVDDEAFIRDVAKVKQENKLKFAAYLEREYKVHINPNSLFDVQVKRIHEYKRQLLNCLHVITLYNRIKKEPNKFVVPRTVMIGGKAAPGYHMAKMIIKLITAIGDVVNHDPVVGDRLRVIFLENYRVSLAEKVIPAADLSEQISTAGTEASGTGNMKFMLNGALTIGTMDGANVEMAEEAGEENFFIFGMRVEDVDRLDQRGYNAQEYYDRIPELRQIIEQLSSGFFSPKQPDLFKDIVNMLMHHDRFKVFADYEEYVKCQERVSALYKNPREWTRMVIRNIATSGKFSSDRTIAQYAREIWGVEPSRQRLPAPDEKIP
Description: Inhibition of rabbit skeletal muscle glycogen phosphorylase b assessed as inorganic phosphate release. The conditions noted are these: read-out: Ki.

Series [4] deals with T2, Glycogen phosphorylase, liver form (Rattus norvegicus). Description: Inhibition of glycogen phosphorylase a in Wistar rat hepatocytes assessed as effect on conversion of GPa to GPb forms by measuring GPa level at 2 uM after 30 mins relative to 5 mM glucose. Set-up: scale not given: the % may be the effect or the level left. Particulars: Hepatocyte. The format is cell-based. In short, it runs like this:
as §1

Series [5] can be described thus: Octanol water partition coefficient, logP of the compound. Type of series: physicochemical.
Series [6] in a line: Permeability in human Caco2 cells. Type of series: ADME, cell-based. The conditions noted are these: Caco-2, read-out: permeability.
Series [7] has as its target T2, Glycogen phosphorylase, liver form (Rattus norvegicus). Description: Inhibition of glycogen phosphorylase a in Wistar rat hepatocytes assessed as effect on conversion of GPa to GPb forms by measuring GPa level at 25 mM after 30 mins in presence of 9 mM 5-thioglucose relative to 5 mM glucose. Also noted: scale not given: the % may be the effect or the level left. The format is cell-based. Particulars: Hepatocyte. In short, it runs like this: as §1

The target is the same in series [8]. The series can be described thus: Inhibition of glycogen phosphorylase a in Wistar rat hepatocytes assessed as effect on conversion of GPa to GPb forms by measuring GPa level at 25 mM after 30 mins relative to 5 mM glucose. Set-up: scale not given: the % may be the effect or the level left. Particulars: Hepatocyte. Type of series: cell-based. In short, it runs like this: as §1

In series [9] the target is T4, Glycogen phosphorylase, muscle form (Homo sapiens, UniProt P11217).
T4 sequence (P11217 whole entry): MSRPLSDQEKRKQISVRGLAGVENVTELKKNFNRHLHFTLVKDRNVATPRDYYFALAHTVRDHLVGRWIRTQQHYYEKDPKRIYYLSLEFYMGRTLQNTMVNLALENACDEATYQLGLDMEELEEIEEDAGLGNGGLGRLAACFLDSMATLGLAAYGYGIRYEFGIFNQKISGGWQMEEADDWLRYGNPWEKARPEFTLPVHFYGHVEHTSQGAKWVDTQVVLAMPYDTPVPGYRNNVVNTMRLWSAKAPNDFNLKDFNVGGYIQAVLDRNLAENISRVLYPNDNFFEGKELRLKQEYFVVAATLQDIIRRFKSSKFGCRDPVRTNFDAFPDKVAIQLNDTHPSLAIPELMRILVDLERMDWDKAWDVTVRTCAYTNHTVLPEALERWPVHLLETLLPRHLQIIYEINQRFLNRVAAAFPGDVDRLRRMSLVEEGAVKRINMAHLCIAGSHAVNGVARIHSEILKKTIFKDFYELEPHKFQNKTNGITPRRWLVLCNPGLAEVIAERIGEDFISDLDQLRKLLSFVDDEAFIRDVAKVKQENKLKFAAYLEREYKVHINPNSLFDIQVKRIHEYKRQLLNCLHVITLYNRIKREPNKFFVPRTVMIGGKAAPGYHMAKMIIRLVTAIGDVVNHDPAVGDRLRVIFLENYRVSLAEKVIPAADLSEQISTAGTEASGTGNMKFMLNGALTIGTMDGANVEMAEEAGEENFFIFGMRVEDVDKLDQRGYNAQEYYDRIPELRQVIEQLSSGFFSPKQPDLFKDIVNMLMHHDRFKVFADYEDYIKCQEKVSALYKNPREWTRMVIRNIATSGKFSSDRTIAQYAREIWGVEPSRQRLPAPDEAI
Description: Inhibition of glycogen phosphorylase b (unknown origin). In short, it runs like this:
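Rabbit muscle GPb (5 μg/ml) was assayed at 30 °C in the glycogen-synthesis direction by measuring released inorganic phosphate. Buffer was 30 mM imidazole/HCl pH 6.8 with 60 mM KCl, 0.6 mM EDTA and 0.6 mM DTT. Glycogen 0.2% w/v and AMP 1 mM were held constant, with Glc-1-P at 2-20 mM and varied inhibitor. Enzyme and glycogen were preincubated 15 min, then Glc-1-P was added. Ki was obtained by non-linear regression of initial velocities.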

Series [10] concerns the target T2, Glycogen phosphorylase, liver form (Rattus norvegicus). The series can be described thus: Inhibition of glycogen phosphorylase a in Wistar rat hepatocytes assessed as effect on conversion of GPa to GPb forms by measuring GPa level at 9 mM after 30 mins relative to 5 mM glucose. Type of series: cell-based. Set-up: scale not given: the % may be the effect or the level left. The conditions noted are these: Hepatocyte. In short, it runs like this:
as §1

In general, Ki refers to a measure of affinity in units of concentration, obtained from inhibition or displacement. Take `OC[C@H]1O[C@H](O)[C@H](O)[C@@H](O)[C@@H]1O`: the Ki in [1] was determined as 4900 µM.

In general, logP refers to a log measure of how a compound divides between an organic and an aqueous phase. For the compound `CC(C)c1ccc(/C=C/C(=O)N[C@@H]2O[C@H](CO)[C@@H](O)[C@H](O)[C@H]2O)cc1`, the Activity amounted to 106% in series [2] and 105% in series [4]. The inhibitory constant (Ki) in series [3] amounted to 4.98 µM. This compound also gave a log partition coefficient (logP) in series [5] of 0.296. In series [6], the Papp was 9.85 ×10⁻⁶ cm/s.

As for `O=C(CCCc1ccc2c(c1)CCCC2)N[C@@H]1O[C@H](CO)[C@@H](O)[C@H](O)[C@H]1O`, the Activity in [2] was found to be 100%; in series [4], 93%. Also, the Ki in series [3] worked out at 48.7 µM. Also, the logP in series [5] amounted to 0.208. In [6], the Papp turned out to be 9.51 ×10⁻⁶ cm/s.

In general, IC50 refers to the midpoint of a concentration-inhibition curve. As to `O=C(NCCOCCOCCNC(=O)c1cc2cc(Cl)ccc2[nH]1)c1cc2cc(Cl)ccc2[nH]1`, the IC50 in series [1] amounted to 0.006 µM.

For `O=c1c(O)c(-c2ccc(O)c(O)c2)oc2cc(O)cc(O)c12` [QUERCETIN], the 50% inhibitory concentration (IC50) in series [1] came to 4.8 µM.

Take `OC[C@H]1OC(O)[C@H](O)[C@@H](O)[C@@H]1O` (stereo partly drawn): the Activity amounted to 78.7% in series [7] and 64.1% in series [8].

Regarding `O=C(COc1ccc(-c2ccccc2)cc1)N[C@@H]1O[C@H](CO)[C@@H](O)[C@H](O)[C@H]1O`, the Activity in [2] amounted to 80.3%; in series [4], 84.5%. The Ki in series [3] was 8.25 µM. Also, the logP in series [5] was -0.082. Also, the Papp in [6] worked out at 5.09 ×10⁻⁶ cm/s.

Turning to `OC[C@H]1O[C@H](O[C@H]2[C@H](O)[C@@H](O)[C@@H](O[C@H]3[C@H](O)[C@@H](O)[C@@H](O[C@H]4[C@H](O)[C@@H](O)[C@@H](O[C@H]5[C@H](O)[C@@H](O)[C@@H](O[C@H]6[C@H](O)[C@@H](O)[C@@H](O[C@H]7[C@H](O)[C@@H](O)C(O)O[C@@H]7CO)O[C@@H]6CO)O[C@@H]5CO)O[C@@H]4CO)O[C@@H]3CO)O[C@@H]2CO)[C@H](O)[C@@H](O)[C@@H]1O` (stereo partly drawn), the inhibition constant Ki in series [9] was 1000 µM.

Regarding `O=C(/C=C/c1ccc(-c2ccccc2)cc1)N[C@@H]1O[C@H](CO)[C@@H](O)[C@H](O)[C@H]1O`, the Activity in [2] stood at 83.3%; in series [4] it was 89.4%. Moreover, the inhibitory constant (Ki) in [3] amounted to 5.14 µM. The logP in series [5] was found to be 0.851. Moreover, the Papp in series [6] is 8.02 ×10⁻⁶ cm/s.

`O=C(O)C1=C(C(=O)O)NC=CC1` yielded an inhibition constant Ki in series [9] of 0.0016 µM.

Regarding `O=C[C@H](O)[C@@H](O)[C@H](O)[C@H](S)CO`, in [10], the Activity is 106%.
